According to ChEMBL document CHEMBL4052595, “Application of Residual Dipolar Couplings and Selective Quantitative NOE to Establish the Structures of Tetranortriterpenoids from Xylocarpus rumphii” (J Nat Prod, 2017):
The source made the active and inactive calls.

Legend:
Format in all cases: functional, cell-based
[1] = tested on: M14; assay: Growth inhibition of human M14 cells at 10^-5 M incubated for 48 hrs by sulforhodamine B assay
Method in brief: (§1)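 Run in the NCI59 one-dose cell-line screen, with each compound tested at a single concentration of 1 × 10−5 M.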

[2] = tested on: NCI-H522; assay: Growth inhibition of human NCI-H522 cells at 10^-5 M incubated for 48 hrs by sulforhodamine B assay; method in brief: as §1
[3] = tested on: HL-60(TB); assay: Growth inhibition of human HL-60(TB) cells at 10^-5 M incubated for 48 hrs by sulforhodamine B assay
Method in brief: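 Run in the NCI59 cell-line one-dose screen, with each compound tested at a single concentration of 1 × 10−5 M.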

[4] = tested on: SF-295; assay: Growth inhibition of human SF295 cells at 10^-5 M incubated for 48 hrs by sulforhodamine B assay; method in brief: as §1
[5] = tested on: HCT-15; assay: Growth inhibition of human HCT15 cells at 10^-5 M incubated for 48 hrs by sulforhodamine B assay; method in brief: as §1
[6] = tested on: NCI-H23; assay: Growth inhibition of human NCI-H23 cells at 10^-5 M incubated for 48 hrs by sulforhodamine B assay; method in brief: as §1
[7] = tested on: A498; assay: Growth inhibition of human A498 cells at 10^-5 M incubated for 48 hrs by sulforhodamine B assay; method in brief: as §1
[8] = tested on: 786-0; assay: Growth inhibition of human 786-0 cells at 10^-5 M incubated for 48 hrs by sulforhodamine B assay; method in brief: as §1
[9] = tested on: IGROV-1; assay: Growth inhibition of human IGROV1 cells at 10^-5 M incubated for 48 hrs by sulforhodamine B assay; method in brief: as §1
[10] = tested on: NCI/ADR-RES; assay: Growth inhibition of human NCI/ADR-RES cells at 10^-5 M incubated for 48 hrs by sulforhodamine B assay; method in brief: as §1
[11] = tested on: OVCAR-5; assay: Growth inhibition of human OVCAR5 cells at 10^-5 M incubated for 48 hrs by sulforhodamine B assay; method in brief: as §1
[12] = tested on: HT-29; assay: Growth inhibition of human HT-29 cells at 10^-5 M incubated for 48 hrs by sulforhodamine B assay; method in brief: as §1
[13] = tested on: SF-539; assay: Growth inhibition of human SF539 cells at 10^-5 M incubated for 48 hrs by sulforhodamine B assay; method in brief: as §1
[14] = tested on: BT-549; assay: Growth inhibition of human BT549 cells at 10^-5 M incubated for 48 hrs by sulforhodamine B assay; method in brief: as §1
[15] = tested on: DU-145; assay: Growth inhibition of human DU145 cells at 10^-5 M incubated for 48 hrs by sulforhodamine B assay; method in brief: as §1
[16] = tested on: NCI-H322M; assay: Growth inhibition of human NCI-H322M cells at 10^-5 M incubated for 48 hrs by sulforhodamine B assay; method in brief: as §1
[17] = tested on: COLO 205; assay: Growth inhibition of human COLO205 cells at 10^-5 M incubated for 48 hrs by sulforhodamine B assay; method in brief: as §1
[18] = tested on: MDA-MB-231; assay: Growth inhibition of human MDA-MB-231 cells at 10^-5 M incubated for 48 hrs by sulforhodamine B assay; method in brief: as §1
[19] = tested on: HOP-92; assay: Growth inhibition of human HOP92 cells at 10^-5 M incubated for 48 hrs by sulforhodamine B assay; method in brief: as §1
[20] = tested on: CAKI-1; assay: Growth inhibition of human Caki1 cells at 10^-5 M incubated for 48 hrs by sulforhodamine B assay; method in brief: as §1
[21] = tested on: UO-31; assay: Growth inhibition of human UO31 cells at 10^-5 M incubated for 48 hrs by sulforhodamine B assay
Method in brief: (§2)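 Tested at a single concentration of 1 × 10−5 M as part of the NCI59 cell-line one-dose screen.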

[22] = tested on: HCC 2998; assay: Growth inhibition of human HCC2998 cells at 10^-5 M incubated for 48 hrs by sulforhodamine B assay; method in brief: as §1
[23] = tested on: LOX IMVI; assay: Growth inhibition of human LOXIMVI cells at 10^-5 M incubated for 48 hrs by sulforhodamine B assay; method in brief: as §1
[24] = tested on: NCI-H460; assay: Growth inhibition of human NCI-H460 cells at 10^-5 M incubated for 48 hrs by sulforhodamine B assay; method in brief: as §1
[25] = tested on: HOP-62; assay: Growth inhibition of human HOP62 cells at 10^-5 M incubated for 48 hrs by sulforhodamine B assay; method in brief: as §1
[26] = tested on: NCI-H226; assay: Growth inhibition of human NCI-H226 cells at 10^-5 M incubated for 48 hrs by sulforhodamine B assay; method in brief: as §1
[27] = tested on: MOLT-4; assay: Growth inhibition of human MOLT4 cells at 10^-5 M incubated for 48 hrs by sulforhodamine B assay; method in brief: as §1
[28] = tested on: SNB-75; assay: Growth inhibition of human SNB75 cells at 10^-5 M incubated for 48 hrs by sulforhodamine B assay; method in brief: as §1
[29] = tested on: SNB-19; assay: Growth inhibition of human SNB19 cells at 10^-5 M incubated for 48 hrs by sulforhodamine B assay; method in brief: as §1
[30] = tested on: UACC-257; assay: Growth inhibition of human UACC257 cells at 10^-5 M incubated for 48 hrs by sulforhodamine B assay; method in brief: as §2
[31] = tested on: SK-MEL-5; assay: Growth inhibition of human SK-MEL-5 cells at 10^-5 M incubated for 48 hrs by sulforhodamine B assay; method in brief: as §1
[32] = tested on: KM12; assay: Growth inhibition of human KM12 cells at 10^-5 M incubated for 48 hrs by sulforhodamine B assay; method in brief: as §1
[33] = tested on: SW-620; assay: Growth inhibition of human SW620 cells at 10^-5 M incubated for 48 hrs by sulforhodamine B assay; method in brief: as §2
[34] = tested on: SR; assay: Growth inhibition of human SR cells at 10^-5 M incubated for 48 hrs by sulforhodamine B assay; method in brief: as §1
[35] = tested on: U-251; assay: Growth inhibition of human U251 cells at 10^-5 M incubated for 48 hrs by sulforhodamine B assay; method in brief: as §2
[36] = tested on: SK-MEL-2; assay: Growth inhibition of human SK-MEL-2 cells at 10^-5 M incubated for 48 hrs by sulforhodamine B assay; method in brief: as §1
[37] = tested on: OVCAR-4; assay: Growth inhibition of human OVCAR4 cells at 10^-5 M incubated for 48 hrs by sulforhodamine B assay; method in brief: as §1
[38] = tested on: CCRF-CEM; assay: Growth inhibition of human CCRF-CEM cells at 10^-5 M incubated for 48 hrs by sulforhodamine B assay; method in brief: as §1
[39] = tested on: OVCAR-3; assay: Growth inhibition of human OVCAR3 cells at 10^-5 M incubated for 48 hrs by sulforhodamine B assay; method in brief: as §1
[40] = tested on: RXF 393; assay: Growth inhibition of human RXF393 cells at 10^-5 M incubated for 48 hrs by sulforhodamine B assay; method in brief: as §1
[41] = tested on: EKVX; assay: Growth inhibition of human EKVX cells at 10^-5 M incubated for 48 hrs by sulforhodamine B assay; method in brief: as §1
[42] = tested on: RPMI-8226; assay: Growth inhibition of human RPMI8226 cells at 10^-5 M incubated for 48 hrs by sulforhodamine B assay; method in brief: as §1
[43] = tested on: OVCAR-8; assay: Growth inhibition of human OVCAR8 cells at 10^-5 M incubated for 48 hrs by sulforhodamine B assay; method in brief: as §1
[44] = tested on: K562; assay: Growth inhibition of human K562 cells at 10^-5 M incubated for 48 hrs by sulforhodamine B assay; method in brief: as §1
[45] = tested on: SN12C; assay: Growth inhibition of human SN12C cells at 10^-5 M incubated for 48 hrs by sulforhodamine B assay; method in brief: as §1
[46] = tested on: MDA-MB-435; assay: Growth inhibition of human MDA-MB-435 cells at 10^-5 M incubated for 48 hrs by sulforhodamine B assay; method in brief: as §1
[47] = tested on: MCF7; assay: Growth inhibition of human MCF7 cells at 10^-5 M incubated for 48 hrs by sulforhodamine B assay; method in brief: as §1
[48] = tested on: SK-MEL-28; assay: Growth inhibition of human SK-MEL-28 cells at 10^-5 M incubated for 48 hrs by sulforhodamine B assay; method in brief: as §1
[49] = tested on: SK-OV-3; assay: Growth inhibition of human SKOV3 cells at 10^-5 M incubated for 48 hrs by sulforhodamine B assay; method in brief: as §1
[50] = tested on: Hs-578T; assay: Growth inhibition of human Hs 578T cells at 10^-5 M incubated for 48 hrs by sulforhodamine B assay; method in brief: as §1
[51] = tested on: TK-10; assay: Growth inhibition of human TK10 cells at 10^-5 M incubated for 48 hrs by sulforhodamine B assay; method in brief: as §2
[52] = tested on: ACHN; assay: Growth inhibition of human ACHN cells at 10^-5 M incubated for 48 hrs by sulforhodamine B assay; method in brief: as §1
[53] = tested on: T47D; assay: Growth inhibition of human T47D cells at 10^-5 M incubated for 48 hrs by sulforhodamine B assay; method in brief: as §2
[54] = tested on: PC-3; assay: Growth inhibition of human PC3 cells at 10^-5 M incubated for 48 hrs by sulforhodamine B assay; method in brief: as §1
[55] = tested on: A549; assay: Growth inhibition of human A549/ATCC cells at 10^-5 M incubated for 48 hrs by sulforhodamine B assay; method in brief: as §1
[56] = tested on: HCT-116; assay: Growth inhibition of human HCT116 cells at 10^-5 M incubated for 48 hrs by sulforhodamine B assay; method in brief: as §1
[57] = tested on: UACC-62; assay: Growth inhibition of human UACC62 cells at 10^-5 M incubated for 48 hrs by sulforhodamine B assay; method in brief: as §2
[58] = tested on: SF-268; assay: Growth inhibition of human SF268 cells at 10^-5 M incubated for 48 hrs by sulforhodamine B assay; method in brief: as §1

Measured: growth inhibition (GI)

CC[C@H](C)C(=O)O[C@@H]1[C@H]2C(=O)[C@](C)([C@H]3CC[C@@]4(C)[C@H](c5ccoc5)OC(=O)C[C@]45O[C@]35[C@@H]2OC(=O)C(C)C)[C@@H](CC(=O)OC)C1(C)C
inactive: [1] | [2] | [3] | [4] | [5] | [6] | [7] | [8] | [9] | [10] | [11] | [12] | [13] | [14] | [15] | [16] | [17] | [18] | [19] | [20] | [21] | [22] | [23] | [24] | [25] | [26] | [27] | [28] | [29] | [30] | [31] | [32] | [33] | [34] | [35] | [36] | [37] | [38] | [39] | [40] | [41] | [42] | [43] | [44] | [45] | [46] | [47] | [48] | [49] | [50] | [51] | [52] | [53] | [54] | [55] | [56] | [57] | [58]
